Measured values as given in ChEMBL document CHEMBL4118252, “Identification of novel thiazolo[5,4-d]pyrimidine derivatives as human A1 and A2A adenosine receptor antagonists/inverse agonists” (Bioorg Med Chem, 2018).
Each block holds one compound with its values, some of them ahead of it.

Columns and labels:
[1] = molecular target: T1, Adenosine receptor A2a (Homo sapiens, UniProt P29274); assay: Displacement of [3H]-ZM 241,385 from human A2A adenosine receptor expressed in CHO cell membranes after 60 mins by scintillation counting method
T1 sequence (P29274 whole entry): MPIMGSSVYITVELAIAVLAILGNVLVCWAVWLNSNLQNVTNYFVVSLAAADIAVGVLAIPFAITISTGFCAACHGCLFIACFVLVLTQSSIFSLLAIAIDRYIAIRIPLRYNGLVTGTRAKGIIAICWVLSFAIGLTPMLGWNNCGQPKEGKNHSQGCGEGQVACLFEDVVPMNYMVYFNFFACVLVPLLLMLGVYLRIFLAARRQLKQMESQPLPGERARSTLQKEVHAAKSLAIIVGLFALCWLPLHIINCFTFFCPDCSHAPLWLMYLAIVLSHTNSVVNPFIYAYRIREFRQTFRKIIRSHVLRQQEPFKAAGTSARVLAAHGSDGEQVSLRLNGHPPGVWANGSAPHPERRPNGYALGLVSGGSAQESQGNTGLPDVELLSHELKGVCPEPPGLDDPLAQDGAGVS
Method in brief: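 hA2A CHO membranes (50 µg protein/100 µl), 1 nM [3H]-ZM 241385, graded test concentrations, 60 min at 4°C in 50 mM Tris-HCl pH 7.4 with 10 mM MgCl2. Nonspecific: 1 µM ZM 241385.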

[2] = molecular target: T1, Adenosine receptor A2a; assay: Displacement of [3H]-ZM 241,385 from human A2A adenosine receptor expressed in CHO cell membranes at 10 uM after 60 mins by scintillation counting method relative to control
Method in brief: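 Using 1 nM [3H]-ZM 241385 on hA2A CHO membranes, 60 min, 4°C, 50 mM Tris-HCl pH 7.4, 10 mM MgCl2; 1 µM ZM 241385 for nonspecific binding; filtered and counted. Percent inhibition measured at 10 µM compound.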

[3] = molecular target: T2, Adenosine receptor A1 (Homo sapiens, UniProt P30542); assay: Displacement of [3H]-DPCPX from human A1 adenosine receptor expressed in CHO cell membranes after 90 mins by scintillation counting method
T2 sequence (P30542 whole entry): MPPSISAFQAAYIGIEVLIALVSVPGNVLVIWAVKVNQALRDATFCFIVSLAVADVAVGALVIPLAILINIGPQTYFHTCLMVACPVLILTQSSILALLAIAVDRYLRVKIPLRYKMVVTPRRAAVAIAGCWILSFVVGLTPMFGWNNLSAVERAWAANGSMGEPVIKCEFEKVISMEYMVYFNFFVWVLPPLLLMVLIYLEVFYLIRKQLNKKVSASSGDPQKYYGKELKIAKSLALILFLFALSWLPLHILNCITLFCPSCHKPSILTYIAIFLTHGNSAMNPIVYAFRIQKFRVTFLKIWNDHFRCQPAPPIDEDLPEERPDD
Method in brief: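 Membranes from CHO cells expressing hA1 (50 µg protein/100 µl) incubated with 1 nM [3H]-DPCPX and varying test concentrations, 25°C, 90 min, 50 mM Tris-HCl pH 7.4. Nonspecific binding with 1 µM DPCPX. Filtration over glass fiber filters, scintillation counting.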

[4] = molecular target: T3, Adenosine receptor A2b (Homo sapiens, UniProt P29275); assay: Antagonist activity at human A2B adenosine receptor assessed as inhibition of NECA-stimulated cAMP level after 30 mins by Alphascreen assay; assay type: functional
T3 sequence (P29275 whole entry): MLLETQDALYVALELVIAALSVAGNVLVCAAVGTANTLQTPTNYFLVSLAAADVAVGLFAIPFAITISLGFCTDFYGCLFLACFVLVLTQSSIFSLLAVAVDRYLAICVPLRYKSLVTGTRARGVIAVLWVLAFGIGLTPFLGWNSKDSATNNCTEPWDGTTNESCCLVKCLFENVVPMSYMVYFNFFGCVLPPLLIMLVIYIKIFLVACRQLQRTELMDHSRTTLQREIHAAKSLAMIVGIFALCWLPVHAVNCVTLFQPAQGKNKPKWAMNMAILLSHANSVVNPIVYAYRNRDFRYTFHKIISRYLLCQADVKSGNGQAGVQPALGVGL
Method in brief: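 Cells with compounds and anti-cAMP acceptor beads 30 min, then streptavidin donor beads plus biotinylated cAMP 1 h; AlphaScreen read. IC50 by sigmoid nonlinear regression.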

[5] = molecular target: T4, Adenosine receptor A3 (Homo sapiens, UniProt P0DMS8); assay: Displacement of [125I]-ABMECA from human A3 adenosine receptor expressed in CHO cell membranes after 120 mins by scintillation counting method
T4 sequence (P0DMS8 whole entry): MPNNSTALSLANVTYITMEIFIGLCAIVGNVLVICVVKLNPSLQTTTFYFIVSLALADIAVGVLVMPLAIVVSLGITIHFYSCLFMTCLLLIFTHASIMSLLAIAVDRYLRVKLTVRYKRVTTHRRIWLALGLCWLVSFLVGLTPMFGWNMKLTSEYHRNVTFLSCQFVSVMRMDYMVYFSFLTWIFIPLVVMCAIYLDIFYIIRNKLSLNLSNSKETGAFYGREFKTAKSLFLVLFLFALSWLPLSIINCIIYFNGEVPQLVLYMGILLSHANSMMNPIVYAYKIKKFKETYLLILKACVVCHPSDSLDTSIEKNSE

[6] = molecular target: T1, Adenosine receptor A2a; assay: Antagonist activity at human A2A adenosine receptor expressed in CHO cells assessed as inhibition of CGS21680-stimulated cAMP level after 30 mins by Alphascreen assay relative to control; assay type: functional, cell-based
Method in brief: (§1)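 Same hA2A CHO cAMP experiment run in presence of CGS 21680 (10 nM); compounds at varied concentrations, AlphaScreen cAMP detection (30 min, then 1 h). IC50 via sigmoid nonlinear regression, Emax efficacy; four experiments in triplicate, mean ± SEM.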

[7] = molecular target: T1, Adenosine receptor A2a; assay: Inverse agonist activity at human A2A adenosine receptor expressed in CHO cells assessed as inhibition of basal cAMP level after 30 mins by Alphascreen assay relative to control; assay type: functional, cell-based
Method in brief: (§2)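 hA2A CHO cells exposed to varied compound concentrations without agonist, measuring decrease of basal cAMP; AlphaScreen detection (30 min acceptor beads, then 1 h donor beads with biotinylated cAMP). IC50 from sigmoid nonlinear fit, Emax efficacy; mean ± SEM.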

[8] = molecular target: T1, Adenosine receptor A2a; assay: Antagonist activity at human A2A adenosine receptor expressed in CHO cells assessed as inhibition of CGS21680-stimulated cAMP level after 30 mins by Alphascreen assay; assay type: functional, cell-based; method in brief: as §1
[9] = molecular target: T1, Adenosine receptor A2a; assay: Inverse agonist activity at human A2A adenosine receptor expressed in CHO cells assessed as inhibition of basal cAMP level after 30 mins by Alphascreen assay; assay type: functional, cell-based; method in brief: as §2
[10] = molecular target: T5, Adenosine receptor A1 (Homo sapiens) (UniProt P30542); assay: Antagonist activity at human A1 adenosine receptor expressed in CHO cells assessed as inhibition of CCPA-induced reduction of forskolin-stimulated cAMP level after 30 mins by Alphascreen assay relative to control; assay type: functional, cell-based
T5 sequence (whole entry): T2 sequence (P30542 whole entry)
Method in brief: (§3)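 hA1 CHO cells given Forskolin (5 µM) and 1 nM CCPA with varied compound concentrations; AlphaScreen cAMP detection (30 min with acceptor beads, then donor beads/biotinylated cAMP 1 h). IC50 by sigmoid nonlinear regression; Emax as efficacy in reversing CCPA inhibition; mean ± SEM.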

[11] = molecular target: T2, Adenosine receptor A1; assay: Antagonist activity at human A1 adenosine receptor expressed in CHO cells assessed as inhibition of CCPA-induced reduction of forskolin-stimulated cAMP level after 30 mins by Alphascreen assay; assay type: functional, cell-based; method in brief: as §3
[12] = molecular target: T5, Adenosine receptor A1 (Homo sapiens); assay: Modulation of human A1 adenosine receptor expressed in CHO cells assessed as forskolin-stimulated cAMP level after 30 mins by Alphascreen assay relative to control; assay type: functional, cell-based
Method in brief: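 In hA1 CHO cells, compounds incubated with Forskolin (5 µM) without agonist; cAMP quantified by AlphaScreen (30 min acceptor-bead step, then 1 h donor beads and biotinylated cAMP). Expressed as % of Forskolin-stimulated cAMP (100%); mean ± SEM.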

[13] = molecular target: T6, Adenosine receptor A2b (Homo sapiens) (UniProt P29275); assay: Antagonist activity at human A2B adenosine receptor assessed as inhibition of NECA-stimulated cAMP level at 10 uM after 30 mins by Alphascreen assay relative to control; assay type: functional
T6 sequence (whole entry): T3 sequence (P29275 whole entry)

SMILES: COc1cccc(CNc2nc(N)c3nc(-c4cnccn4)sc3n2)c1
Ki [1]: 973 nM

SMILES: Nc1nc(Nc2ccccc2)nc2sc(-c3ccccc3)nc12
inhibition [2]: 1% | Ki [1]: > 10000 nM

SMILES: COc1cccc(CNc2nc(N)c3nc(C)sc3n2)c1
Ki [1]: 212 nM

SMILES: Nc1nc(NCCc2ccccc2)nc2sc(-c3ccccc3)nc12
Ki [3]: 121 nM | IC50 [4]: 4380 nM | Ki [1]: 406 nM | Ki [5]: 2270 nM

SMILES: Cc1nc2c(N)nc(NCc3cccs3)nc2s1
Ki [1]: 313 nM

SMILES: Nc1nc(NCc2cccs2)nc2sc(-c3cnccn3)nc12
Ki [1]: 219 nM

SMILES: Nc1nc(NCc2ccccc2)nc2sc(-c3ccccc3)nc12
Ki [1]: 116 nM

SMILES: COc1ccccc1CNc1nc(N)c2nc(C)sc2n1
Ki [1]: 135 nM

SMILES: Cc1nc2c(N)nc(NCc3ccccc3)nc2s1
Ki [1]: 532 nM

SMILES: COc1ccc(CCNc2nc(N)c3nc(-c4ccccc4)sc3n2)cc1
Ki [3]: 485 nM | IC50 [4]: > 10000 nM | inhibition [13]: 33% | Ki [1]: 403 nM | Ki [5]: 3530 nM

SMILES: Cc1nc2c(N)nc(Nc3ccccc3)nc2s1
Ki [1]: 608 nM

Compounds with a lower Ki [1], results first:

Ki [3]: 140 nM | IC50 [4]: 1100 nM | Ki [1]: 78 nM | Ki [5]: 548 nM
SMILES: Cc1nc2c(N)nc(NCCc3ccccc3)nc2s1

Emax [6]: 128% | Emax [7]: 52% | IC50 [8]: 66 nM | Ki [1]: 42 nM | IC50 [9]: 48 nM
SMILES: COc1cccc(CNc2nc(N)c3nc(-c4ccccc4)sc3n2)c1

Ki [3]: 242 nM | IC50 [4]: 7520 nM | Ki [1]: 96 nM | Ki [5]: 1610 nM
SMILES: Nc1nc(NCCc2ccc(O)cc2)nc2sc(-c3ccccc3)nc12

Ki [1]: 79 nM
SMILES: COc1ccccc1CNc1nc(N)c2nc(-c3cnccn3)sc2n1

Emax [6]: 131% | Emax [7]: 64% | IC50 [8]: 43 nM | Ki [1]: 28 nM | IC50 [9]: 36 nM
SMILES: Nc1nc(NCc2cccs2)nc2sc(-c3ccccc3)nc12

IC50 [8]: 7.63 nM | Ki [1]: 4.72 nM | IC50 [9]: 5.34 nM
SMILES: COc1ccccc1CNc1nc(N)c2nc(-c3ccccc3)sc2n1

Ki [3]: 92 nM | Emax [10]: 98% | IC50 [11]: 107 nM | Emax [6]: 124% | IC50 [4]: 134 nM | Emax [7]: 58% | Activity [12]: 100% | IC50 [8]: 102 nM | Ki [1]: 61 nM | IC50 [9]: 83 nM | Ki [5]: 1520 nM
SMILES: Cc1nc2c(N)nc(NCCc3cccs3)nc2s1
